Results from PubChem BioAssay AID504830 (Southern Research Specialized Biocontainment Screening …, 2011).

test system: HEp-2 cells, RSV plaque reduction, virus titer; assay: RSV titer reduction by inhibitors, cell-based, plaque reduction (AID 504830); details: at 25 µM; hits give low values
How it was run: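 Assay system: HEp-2 cells infected with respiratory syncytial virus Long strain; Signal: HEp-2 plaque titration, 1% Avicel overlay, six days, neutral red stain; Doses: compound added after virus wash, 0.5% DMSO final; Schedule: 48 h compound exposure at 37 °C after infection.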

SMILES	log virus titer change
COc1ccc(C)c(NC(=O)[C@@H]2CCCN2S(=O)(=O)c2cccc3cccnc23)c1	-1
Cc1ccc(NC(=O)[C@@H]2CCCN2S(=O)(=O)c2cccc3cccnc23)c(C)c1	-1
Cc1ccc(C)c(NC(=O)[C@@H]2CCCN2S(=O)(=O)c2cccc3cccnc23)c1	-2
Cc1ccc(NC(=O)C2CCCN2S(=O)(=O)c2cccc3cccnc23)c(C)c1 (centres undefined)	-2.1
